Screening results (PubChem BioAssay)
PKD1 kinase inh: blocks activity of human protein kinase D1 | PKD1 kinase fluorescence polarization assay | inhibition, % (concentration not given with the values) | 0.056% of 200,000 active | AID 797; in the data active means inhibition above about 50%
ASAP1 GAP inh: blocks human ASAP1-stimulated Arf1 GTP hydrolysis; Q9ULH1; GDP FP detection; inhibition, % at 16.5 µM; 0.19% of 360,000 active; in the data active means inhibition above about 25%
ARFGAP1 inh: inhibits rat ARF GTPase activating protein 1; Q62848; Arfgap1-stimulated ARF1 GTP hydrolysis, GDP FP detection; inhibition, % at 16.5 µM; 0.26% of 360,000 active;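 active means inhibition above a per-plate limit, mean inhibition of low control wells plus 3 SD, cut at about 25% in these data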
Target sequence (Q62848 1-136 limits assumed): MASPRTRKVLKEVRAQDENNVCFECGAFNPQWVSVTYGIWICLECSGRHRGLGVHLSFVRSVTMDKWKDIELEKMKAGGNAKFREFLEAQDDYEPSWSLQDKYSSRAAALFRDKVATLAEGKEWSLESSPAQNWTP
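system = rat Arfgap1 catalytic domain, aa 1-136 | technique = FP, GDP Alexa 633 tracer displaced from anti-GDP antibody, 620/688 nm | compound = one concentration, 16.5 µM, DMSO 1.26% | medium = HEPES-based buffer, pH 7.5 | timing = compound-enzyme preincubation 20 min, reaction 120 min, detection 60 min, 25 °C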
PP5 inh: blocks human protein phosphatase 5 activity | P53041 | 0.18% of 320,000 active | purified PP5c, OMFP substrate fluorescence | inhibition, % at 6.7 µM;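 active means inhibition above the campaign's mean inhibition across all tested compounds plus 3 SD, cut at about 9.5% in these data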
Target sequence (P53041 whole entry, looked up): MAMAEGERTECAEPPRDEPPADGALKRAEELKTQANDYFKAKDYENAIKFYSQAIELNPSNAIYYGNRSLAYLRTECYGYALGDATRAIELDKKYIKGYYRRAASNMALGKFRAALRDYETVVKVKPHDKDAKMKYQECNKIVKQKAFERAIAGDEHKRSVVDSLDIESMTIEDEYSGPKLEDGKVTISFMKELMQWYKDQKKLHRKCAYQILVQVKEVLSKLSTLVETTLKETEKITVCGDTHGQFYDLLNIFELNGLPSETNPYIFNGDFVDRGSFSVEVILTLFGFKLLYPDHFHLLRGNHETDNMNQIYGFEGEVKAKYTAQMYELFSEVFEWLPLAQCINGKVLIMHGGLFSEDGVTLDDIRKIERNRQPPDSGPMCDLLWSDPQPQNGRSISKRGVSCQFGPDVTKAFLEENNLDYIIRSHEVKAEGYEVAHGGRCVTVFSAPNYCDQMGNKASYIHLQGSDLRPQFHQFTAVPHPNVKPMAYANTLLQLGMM
ARFGAP1 inh conf: confirmation of rat ARFGAP1 inhibitors | shares compounds with ARFGAP1 inh | AID 651608 | ARFGAP1-stimulated ARF1 GTP hydrolysis, GDP tracer FP | 30% of 890 active | inhibition, % at 16.5 µM;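 active means average inhibition over triplicates above the hit cutoff set in the earlier primary screen, cut at about 25% in these data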
Numbers stand for hits; . = inactive; / = no result shown; + = active, no number. In the library only some 0.54% were active in any assay of this set; here they are far more common.

SMILES	PKD1 kinase inh	ASAP1 GAP inh	ARFGAP1 inh	PP5 inh	ARFGAP1 inh conf
CN(Cc1ccccc1)C(=O)c1nc[nH]c1C(=O)N(C)Cc1ccccc1	/	.	26.5	.	.
CC1=C(C(=O)N(C(C)C)C(C)C)CC(CC(=O)NCC2CCCCC2)C(=O)N1Cc1ccc(C(C)(C)C)cc1 (stereo unspecified)	/	.	.	/	/
O=C(COC(=O)C12CC3CC(CC(C3)C1)C2)N1CCN(S(=O)(=O)c2ccccc2)CC1	.	.	29	.	.
CCOC(=O)Cc1csc(NC(=O)CN2C(=O)c3ccccc3C2=O)n1	/	.	.	.	/
C[C@H](CO)N1C[C@H](C)[C@@H](CN(C)S(=O)(=O)c2cccs2)Oc2ccc(NC(=O)NC3CCCCC3)cc2C1=O	/	.	.	/	/
O=C(N[C@H](C(=O)N1CCC[C@H]1C(=O)NC1CCCC1)C1CCCCC1)c1nccs1	/	.	.	/	/
CCCCNc1ccc2c(c1)OC[C@H](C)NS2(=O)=O	/	.	.	/	/
O=C(C1=NOC2(C1)C(=O)Nc1ccccc12)N1CCOCC1 (stereo unspecified)	/	.	.	/	/
CC1(C)Cc2c(sc(NC(=O)C(=O)N3CCCC3)c2C(N)=O)CO1	/	.	.	.	/
c1ccc(C[C@H]2CN=C(Nc3ccccc3)N2CC2CCC2)cc1	/	.	.	.	/
Fc1ccc(Nc2ccnc(Nc3ccc(F)cc3)n2)cc1	.	.	24.7	.	.
Cc1ccc(NC(=O)CN(C)C(=O)c2ccc(-n3cncn3)c([N+](=O)[O-])c2)cc1	/	.	.	.	/
CC(C(=O)N1CCCCC1)N(C)CC(=O)Nc1ccc(F)c(F)c1F (stereo unspecified)	/	.	25.8	/	.
COc1ccc(CNC(=O)c2sc(=O)n(Cc3ccc(-c4ccccc4)cc3)c2C)cc1OC	/	.	26.2	/	.
O=C(c1ccc(Br)cc1)N1CCN(c2ncccn2)CC1	/	.	.	.	/
COC(=O)C1=C(C)N(Cc2ccccc2C(F)(F)F)C(=NCc2cccc(C(F)(F)F)c2)NC1c1ccc(C(F)(F)F)cc1 (stereo unspecified)	/	.	.	/	/
O=C1NC[C@H](Cc2ccc(O)cc2)N(CCc2cccc(F)c2)C1=O	/	.	.	/	/
C=CCOc1ccc(/C=C/C(=O)Nc2ccc(C(=O)NC)cc2)cc1	.	.	29	.	37
CC(=O)C1=CCC(c2cccc3ccccc23)N(S(=O)(=O)c2ccc(C)cc2)C1 (stereo unspecified)	/	.	.	/	/
COC(=O)C1=C(C)N(Cc2ccccc2C(F)(F)F)C(=NCc2ccccc2)NC1c1ccc(C(F)(F)F)cc1 (stereo unspecified)	/	.	25.0	/	.
CC1CN(S(=O)(=O)c2cccc(C(=O)N(C)C3CCCCC3)c2)CC(C)O1 (stereo unspecified)	/	.	.	/	/
COc1ccc(C(=O)/C=C/c2ccc(O)cc2)c(O)c1C/C=C(\C)CCC=C(C)C	/	.	24.9	/	.
COc1cc2c(cc1NC(=O)c1cccnc1)oc1ccccc12	.	.	.	.	/
O=[N+]([O-])c1cc(C(F)(F)F)cc([N+](=O)[O-])c1Sc1n[nH]c(C(F)(F)F)n1	/	.	29.3	.	.
CC(=O)c1ccc(NC(=O)COC(=O)c2c3c(nc4ccccc24)/C(=C\c2cccs2)CCC3)cc1	.	.	32	.	.
SMILES	PKD1 kinase inh	ASAP1 GAP inh	ARFGAP1 inh	PP5 inh	ARFGAP1 inh conf
COc1nnc(-c2ccc(N3CCOCC3)c(NC(=O)c3ccccc3)c2)c2ccccc12	.	.	41	.	.
CCc1ccc(-c2cc(C(=O)N/N=C/c3ccccn3)[nH]n2)cc1	.	.	.	.	/
C=CCc1ccc(OCC(O)CO)c(OC)c1 (stereo unspecified)	.	.	.	.	/
CC(C)c1[nH]nc2c1C(c1ccc(F)cc1)NC2=O (stereo unspecified)	/	.	.	/	/
CSCCC(NC(=O)OCc1ccccc1)C(=O)NCc1cccnc1 (stereo unspecified)	/	.	25	/	.
CN1C(=O)[C@@]2(O[C@H]3c4ccccc4C=CN3C3=C2C(=O)CCC3)c2ccccc21	/	.	.	/	/
CN1c2ccsc2/C(=N/Nc2ccccc2)CS1(=O)=O	.	.	28.7	.	.
COc1ccc(-c2cc3ccccc3oc2=O)cc1NC(=O)c1cccnc1	.	.	33.6	.	34.0
COC(=O)c1c(-c2ccc(C(C)(C)C)cc2)csc1NC(=O)C1C2CCC(O2)C1C(=O)O (stereo unspecified)	.	.	.	.	/
CCOc1cc2nc(-c3ccc(OC)c(OC)c3)nc(N3CCOCC3)c2cc1OC	.	.	26.2	.	.
CC(C)C[C@@H](CN1CCC[C@@H]1CN1C(=O)C(=O)NC[C@@H]1Cc1ccccc1)N1C[C@H](Cc2ccccc2)N(CC2CCCCC2)C(=O)C1=O	/	.	.	/	/
Cc1ccc(NC(=O)c2cc3ccccc3o2)cc1S(=O)(=O)N(C)C	.	.	.	/	/
C[C@@H]1CCCCO[C@H](CN(C)S(=O)(=O)c2cccs2)[C@H](C)CN([C@@H](C)CO)C(=O)c2cc(NC(=O)NC3CCCCC3)ccc2O1	/	.	25	/	.
Cc1ccc(NC(=O)CN(C)C(=O)c2ccc(Sc3nncn3C)c([N+](=O)[O-])c2)cc1	/	.	+	.	.
COc1cc(O)c(CC=C(C)C)c(O)c1C(=O)CCc1ccc(O)cc1	/	.	29	.	29
Cc1c(P(=O)(c2ccccc2)c2ccccc2)c2ccccc2n1C	/	.	.	/	/
O=C(C[C@H]1C=C[C@@H](NC(=O)c2ccncc2)[C@@H](CO)O1)NCC1CC1	/	.	.	/	/
CC1CCC(CN2C(Nc3ccccc3)=NC[C@@H]2Cc2ccccc2)CC1 (stereo partly specified)	/	.	28	/	.
CN(C)/C=N/c1nc(Sc2ccc(C(F)(F)F)cc2[N+](=O)[O-])n[nH]1	/	.	.	.	/
CC1CC(C)CN(C(=O)COC(=O)c2cc3ccccc3cc2O)C1 (stereo unspecified)	.	.	37	.	32
C[C@@H]1ON(C)[C@H]2C[C@H]3c4cc(-c5ccccc5)ccc4CCN3C[C@@H]12	/	.	.	/	/
Cc1nnc2ccc(-c3cccc(NC(=O)c4ccc(Cl)nc4)c3)nn12	.	.	27	.	.
O=C(N/N=C/C=C\c1ccccc1[N+](=O)[O-])c1cc(-c2ccc3ccccc3c2)n[nH]1	.	.	30.0	/	.
C=CCN=C1NC(c2ccc(Cl)cc2)C(C(=O)OC)=C(C)N1Cc1ccccc1C(F)(F)F (stereo unspecified)	/	.	.	/	/
COc1ccc([N+](=O)[O-])cc1CN1CCN(c2ncc(Cc3ccccc3)cn2)CC1	/	.	26.2	/	.
SMILES	PKD1 kinase inh	ASAP1 GAP inh	ARFGAP1 inh	PP5 inh	ARFGAP1 inh conf
CC(=O)c1cccc(NC(=O)CN(C)Cc2ccc(OC(F)F)cc2)c1	/	.	42.0	.	.
Nc1ccc2nc(-c3cccnc3)[nH]c2c1	.	.	.	.	/
COc1cc2c(cc1OCc1ccccc1)/C(=C/C(=O)OCc1ccccc1)OC2	/	.	.	/	/
Cc1[nH]c2ccccc2c1CC(=O)Nc1ccc(N(C)c2cccnc2)c(-c2cccc(Cl)c2)c1	/	.	.	/	/
Cc1ccc2[nH]c3c(=O)n(CC(=O)N4CC(C)CC(C)C4)ncc3c2c1 (stereo unspecified)	/	.	31	.	41
O=S1(=O)N[C@H](Cc2ccccc2)COc2cccc(F)c21	/	.	.	/	/
C=CCOC(=O)c1ccc(N2CCN(c3ccccc3)CC2)nc1	/	.	40	.	.
